This note sets out measurements from ChEMBL document CHEMBL2046296, “Synthesis and antidepressant activity of arylalkanol-piperidine derivatives as triple reuptake inhibitors” (Eur J Med Chem, 2012).

Molecules are shown by their SMILES. pIC50: −log10 of the molar value.

Data set [1] concerns the target T1, Sodium-dependent noradrenaline transporter (Homo sapiens, UniProt P23975). The experiment in a line: Inhibition of [3H]noradrenaline uptake at human NET expressed in HEK293 cells at 10 uM after 10 mins by scintillation counting.
Data set [2] addresses T2, Sodium-dependent serotonin transporter (Homo sapiens, UniProt P31645). Kind of data set: Inhibition of [3H]serotonin uptake at human SERT expressed in HEK293 cells at 10 uM after 10 min by scintillation counting.
Target sequence in this assay (P31645 whole entry, looked up): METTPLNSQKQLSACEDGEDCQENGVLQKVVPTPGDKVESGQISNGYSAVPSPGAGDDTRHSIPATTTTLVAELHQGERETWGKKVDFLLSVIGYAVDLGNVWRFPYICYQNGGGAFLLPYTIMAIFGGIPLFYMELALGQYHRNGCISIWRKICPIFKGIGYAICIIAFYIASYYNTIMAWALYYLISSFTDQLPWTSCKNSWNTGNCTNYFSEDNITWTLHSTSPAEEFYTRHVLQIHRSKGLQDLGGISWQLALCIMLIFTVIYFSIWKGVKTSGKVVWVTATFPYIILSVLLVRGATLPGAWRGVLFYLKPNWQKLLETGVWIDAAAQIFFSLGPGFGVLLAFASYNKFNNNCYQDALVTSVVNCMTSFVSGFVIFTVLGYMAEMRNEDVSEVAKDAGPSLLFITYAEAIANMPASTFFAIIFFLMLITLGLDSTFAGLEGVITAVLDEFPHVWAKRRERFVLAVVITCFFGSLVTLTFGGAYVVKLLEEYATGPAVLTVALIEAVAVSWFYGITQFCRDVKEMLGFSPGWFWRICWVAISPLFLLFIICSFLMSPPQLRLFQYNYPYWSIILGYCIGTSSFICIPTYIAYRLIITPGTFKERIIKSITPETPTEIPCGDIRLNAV
The target in data set [3] is Sodium-dependent dopamine transporter (Homo sapiens, UniProt Q01959). The experiment in a line: Inhibition of [3H]dopamine uptake at human DAT expressed in HEK293 cells at 10 uM after 10 mins by scintillation counting.
For data set [4], the target named is T2, Sodium-dependent serotonin transporter. The experiment in a line: Inhibition of [3H]serotonin uptake at human SERT expressed in HEK293 cells after 10 min by scintillation counting.
Target sequence in this assay (P31645 whole entry): as the sequence (P31645 whole entry, looked up) above
Data set [5] concerns the target T1, Sodium-dependent noradrenaline transporter. The experiment in a line: Inhibition of [3H]noradrenaline uptake at human NET expressed in HEK293 cells after 10 mins by scintillation counting.
For data set [6], the system named is Mus musculus. Kind of data set: Toxicity in mouse assessed as increase in locomotor activity at 50 mg/kg, po up to 5 mins relative to vehicle treated control. The data set is classed as organism-based. On the set-up: dose 50 mg/kg, route oral. As to conditions: in vivo. The essentials: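 Mice were dosed orally at 50 mg/kg and 30 min later placed singly in new 35×35×35 cm plastic cages under dim light with sound attenuation. Activity was logged by a monitoring apparatus at intervals up to 30 min, and the 5 min point was analysed. Mean ± SEM; one-way ANOVA, Scheffe post hoc, versus control.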

Data set [7] deals with Mus musculus. Kind of data set: Antidepressant activity in mouse assessed as decrease in immobility at 50 mg/kg, po administered 30 mins prior to testing by tail suspension test relative to vehicle control. The data set is classed as functional. On the set-up: scale not given: the % may be the effect or the level left. The essentials:
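Oral doses of 10–50 mg/kg (three doses) were given once, 30 min before testing. Mice were hung by adhesive tape 1 cm from the tail tip, 75 cm above the tabletop. Immobility was recorded for 5 min, scored blind, 10–12 mice per group, against vehicle controls. One-way ANOVA with Scheffe post hoc test; p<0.05 significant.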

Chain of Sodium-dependent dopamine transporter (Q01959 whole entry): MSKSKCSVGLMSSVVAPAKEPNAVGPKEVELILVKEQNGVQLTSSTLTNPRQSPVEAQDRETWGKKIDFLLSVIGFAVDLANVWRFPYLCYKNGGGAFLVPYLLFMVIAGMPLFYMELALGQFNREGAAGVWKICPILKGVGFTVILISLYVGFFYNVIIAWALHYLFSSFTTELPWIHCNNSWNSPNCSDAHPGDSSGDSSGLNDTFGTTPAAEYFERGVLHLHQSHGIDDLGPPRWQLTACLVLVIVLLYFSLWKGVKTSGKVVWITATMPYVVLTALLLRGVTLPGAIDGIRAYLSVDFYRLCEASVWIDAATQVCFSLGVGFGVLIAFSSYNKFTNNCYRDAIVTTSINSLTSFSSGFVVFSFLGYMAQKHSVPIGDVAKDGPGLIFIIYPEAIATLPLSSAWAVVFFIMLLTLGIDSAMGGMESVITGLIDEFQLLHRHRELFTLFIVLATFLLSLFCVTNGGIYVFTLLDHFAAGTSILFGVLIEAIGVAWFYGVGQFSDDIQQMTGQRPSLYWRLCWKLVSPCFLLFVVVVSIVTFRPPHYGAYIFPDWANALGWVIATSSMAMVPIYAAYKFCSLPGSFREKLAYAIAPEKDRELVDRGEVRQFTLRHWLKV
T1 sequence (P23975 whole entry): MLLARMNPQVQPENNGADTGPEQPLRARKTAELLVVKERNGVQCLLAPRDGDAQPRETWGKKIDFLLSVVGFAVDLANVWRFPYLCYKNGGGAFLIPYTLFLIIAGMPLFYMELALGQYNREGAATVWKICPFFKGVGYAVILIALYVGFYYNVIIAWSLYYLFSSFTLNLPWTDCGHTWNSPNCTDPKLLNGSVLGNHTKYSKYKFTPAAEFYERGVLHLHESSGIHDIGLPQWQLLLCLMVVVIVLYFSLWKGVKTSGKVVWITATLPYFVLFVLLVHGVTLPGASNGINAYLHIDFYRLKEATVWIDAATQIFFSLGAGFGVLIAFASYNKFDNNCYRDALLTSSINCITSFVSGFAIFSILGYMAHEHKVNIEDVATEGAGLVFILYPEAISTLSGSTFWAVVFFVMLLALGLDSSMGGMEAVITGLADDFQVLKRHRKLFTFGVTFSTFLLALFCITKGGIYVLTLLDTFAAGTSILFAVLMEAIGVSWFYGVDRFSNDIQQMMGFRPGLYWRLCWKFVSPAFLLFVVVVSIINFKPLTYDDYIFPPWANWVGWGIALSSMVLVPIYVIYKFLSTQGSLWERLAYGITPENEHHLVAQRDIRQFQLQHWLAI

Regarding `C[C@@H]([C@@H](O)c1cccc(F)c1)N1CC=C(Cc2ccccc2)CC1` (racemic), the figures for the inhibition in data set [1], in data set [2] and in data set [3] were 57%, 63% and 70%, respectively.
The like results for `C[C@H]([C@@H](O)c1ccc(Cl)c(Cl)c1)N1CC=C(Cc2ccccc2)CC1` (racemic) were, in that order, 36%, 38% and 56%.
The like results for `O=[N+]([O-])c1ccc(C(O)CCN2CC=C(Cc3ccccc3)CC2)cc1` (racemic) were, in that order, 74%, 65% and 55%.
The like results for `C[C@H]([C@@H](O)c1cccc(F)c1)N1CC=C(Cc2ccccc2)CC1` (racemic) were, in that order, 83%, 61% and 35%.
As for `OC(CCN1CCC(O)(Cc2ccccc2)CC1)c1csc2ccccc12` (racemic), the inhibition worked out at 61% in data set [1], 27% in data set [2] and 64% in data set [3].
As for `COc1ccc([C@H](O)[C@H](C)N2CC=C(Cc3ccccc3)CC2)cc1` (racemic), the inhibition is 55% in data set [1], 80% in data set [2] and 68% in data set [3].
On to `COc1ccc2cc([C@H](O)[C@@H](C)N3CCC(O)(Cc4ccccc4)CC3)ccc2c1Cl` (racemic), for which the values for the inhibition in data set [1], in data set [2] and in data set [3] were 63%, 80% and 51%, respectively.
The like results for `OC(CCN1CC=C(Cc2ccccc2)CC1)c1ccc2c(c1)CCO2` (racemic) were, in that order, 88%, 74% and 49%.
In the case of `COc1ccc(C(O)CCN2CC=C(Cc3ccccc3)CC2)cc1` (racemic), the figures for the inhibition in data set [1] and in data set [3] were 62% and 57%, respectively. Further, in data set [4], the pIC50 is 6.11.
As to `C[C@@H]([C@@H](O)c1csc2ccccc12)N1CC=C(Cc2ccccc2)CC1` (racemic), the inhibition was found to be 34% in data set [1], 33% in data set [2] and 77% in data set [3].
With `COc1ccc2cc([C@H](O)[C@H](C)N3CCC(O)(Cc4ccccc4)CC3)ccc2c1Cl` (racemic), the inhibition in data set [1] came out at 55%; in data set [3], 22%. Also, in data set [4], the pIC50 is 6.45.
On to `C[C@@H]([C@@H](O)c1ccc(Cl)c(Cl)c1)N1CC=C(Cc2ccccc2)CC1` (racemic), for which the pIC50 was 6.44 in data set [4] and 6.27 in data set [5]. The compound further came in with an inhibition in data set [3] of 64%.
Take `C[C@H]([C@@H](O)c1csc2ccccc12)N1CC=C(Cc2ccccc2)CC1` (racemic): the figures for the inhibition in data set [1], in data set [2] and in data set [3] were 78%, 55% and 75%, respectively.
For `COc1ccc(C(CN(C)C)C2(O)CCCCC2)cc1` (configuration not stated) [VENLAFAXINE], the Activity result was “Non-toxic” with Mus musculus [6] and 63% in the data set on Mus musculus [7].
For `COc1ccc2cc(C(O)CCN3CCC(O)(Cc4ccccc4)CC3)ccc2c1Cl` (racemic), the pIC50 in data set [4] was 6.37; in data set [5] it was 6.10. The compound further displayed an inhibition in data set [3] of 73%.
Consider `OC(CCN1CC=C(Cc2ccccc2)CC1)c1ccc(F)cc1F` (racemic), for which the inhibition stood at 78% in data set [1], 66% in data set [2] and 66% in data set [3].
`COc1ccc([C@H](O)[C@@H](C)N2CC=C(Cc3ccccc3)CC2)cc1` (racemic): the results for the inhibition in data set [1], in data set [2] and in data set [3] were 62%, 59% and 70%, respectively.
Taken in the same sequence, the figures for `COc1ccc(C(O)CCN2CC=C(Cc3ccccc3)CC2)cc1OC` (racemic) were 63%, 74% and 61%.
For the compound `Cc1ccc(C(O)CCN2CC=C(Cc3ccccc3)CC2)cc1` (racemic), the inhibition amounted to 83% in data set [1], 62% in data set [2] and 30% in data set [3].
Taken in the same sequence, the figures for `OC(CCN1CC=C(Cc2ccccc2)CC1)c1cccs1` (racemic) were 82%, 78% and 52%.
The like results for `OC(CCN1CC=C(Cc2ccccc2)CC1)c1ccc(Cl)cc1` (racemic) were, in that order, 50%, 56% and 61%.

In general, inhibition refers to the share of the control response that was lost under treatment. The term pIC50 denotes −log10 of the IC50, conventionally taken in molar units.
